This note sets out measurements from ChEMBL document CHEMBL1142953, “Calcitonin gene-related peptide analogues with aza and indolizidinone amino acid residues reveal conformational requirements for antagonist activity at the human calcitonin gene-related peptide 1 receptor” (J Med Chem, 2007).

Common to all, as to format: functional, cell-based
The target of assay [1] is Calcitonin gene-related peptide type 1 receptor (Homo sapiens, UniProt O60894+Q16602). The assay can be described thus: (§1) Antagonist activity against human CGRP1 expressed in HEK293 cells assessed as inhibition of human alpha-CGRP-promoted cAMP production. The method in brief:
(§2)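 HEK293 cells stably expressing CRLR, seeded at 5000 cells/well. Cells preincubated with peptide analogues for 15 min at 37 °C, then stimulated with 0.5 nM α-CGRP for 15 min at 37 °C. cAMP measured with a fluorescence-based kit. Peptides tested up to 100 µM. At least three independent experiments in triplicate, analysed by nonlinear curve fitting; mean ± SEM.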

In assay [2] the target is Calcitonin gene-related peptide type 1 receptor (Homo sapiens) (UniProt Q16602). The description is as §1. Particulars: concentration not given here. On the set-up: concentration or dose not given beside the values. The method in brief:
as §2

For assay [3] the target is unchanged. Briefly: Partial agonist activity at human CGRP1 expressed in HEK293 cells assessed by measuring cAMP production upto 1 uM. The method in brief:
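HEK293 cells stably expressing CRLR were exposed to CGRP27-37 analogues up to 1 µM without α-CGRP. cAMP production was measured with a fluorescence-based kit as the read-out.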
In general terms: cAMP levels reflect the balance of adenylyl cyclase and phosphodiesterase activity.

Assay [4] has the same target. The assay can be described thus: Antagonist activity against human CGRP1 expressed in HEK293 cells assessed as inhibition of human alpha-CGRP-promoted cAMP production upto 100 uM. The essentials: as §2

Active and inactive are the calls of the source. The calls are words filed in the database; no cut-off is given here. Where a SMILES comes first, the peptide text is derived from it.

Sequence of Calcitonin gene-related peptide type 1 receptor (Q16602 whole entry, one chain of several): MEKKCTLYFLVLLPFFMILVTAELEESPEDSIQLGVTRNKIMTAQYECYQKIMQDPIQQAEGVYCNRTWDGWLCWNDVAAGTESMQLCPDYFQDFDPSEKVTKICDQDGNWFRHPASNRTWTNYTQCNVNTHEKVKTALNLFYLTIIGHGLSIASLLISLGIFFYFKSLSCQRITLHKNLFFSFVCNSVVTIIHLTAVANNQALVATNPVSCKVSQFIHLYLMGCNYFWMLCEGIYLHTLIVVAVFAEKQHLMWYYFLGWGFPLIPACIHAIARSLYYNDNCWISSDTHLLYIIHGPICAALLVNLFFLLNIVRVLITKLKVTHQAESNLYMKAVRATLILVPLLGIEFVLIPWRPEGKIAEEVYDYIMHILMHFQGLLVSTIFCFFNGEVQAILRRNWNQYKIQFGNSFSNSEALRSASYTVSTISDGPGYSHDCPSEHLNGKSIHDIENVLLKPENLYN
Sequence of Calcitonin gene-related peptide type 1 receptor (Homo sapiens) (Q16602 whole entry): as the sequence (Q16602 whole entry, one chain of several) above

By IC50 is commonly meant the concentration that inhibits the measured activity by half. Consider `CC(C)[C@H](NC(=O)[C@H](CC(=O)O)NC(=O)[C@@H](NC(=O)[C@@H]1CCCN1C(=O)[C@@H](NC(=O)[C@@H](N)Cc1ccccc1)C(C)C)[C@@H](C)O)C(=O)NCC(=O)N1CCC[C@H]1C(=O)NN(Cc1ccccc1)C(=O)N[C@@H](C)C(=O)N[C@@H](Cc1ccccc1)C(N)=O`, for which the half-inhibitory concentration (IC50) in assay [1] is 5750 nM.
For orientation: inhibition means the change of the read-out against control, counted positive when it falls. On to H-PTDVGPFAF-NH2, for which the inhibition in assay [2] came out at 81%. In addition, the IC50 in assay [1] was 776 nM.
For the molecule `CC(C)[C@H](NC(=O)N(CC(=O)O)NC(=O)[C@@H](NC(=O)[C@@H]1CCCN1C(=O)[C@@H](NC(=O)[C@@H](N)Cc1ccccc1)C(C)C)[C@@H](C)O)C(=O)NCC(=O)N1CCC[C@H]1C(=O)N[C@@H](Cc1ccccc1)C(=O)N[C@@H](C)C(=O)N[C@@H](Cc1ccccc1)C(N)=O` (HELM PEPTIDE1{F.V.P.T.[O=C(O)CN(N[*:1])C(=O)[*:2]].V.G.P.F.A.F.[am]}$$$$V2.0), in assay [2], the inhibition came to 59%. Further, the half-inhibitory concentration (IC50) in assay [1] is 380 nM. For the same molecule, the result in assay [3] was inactive.
For the molecule `CC(C)[C@H](NC(=O)[C@H](CC(=O)O)NC(=O)[C@@H](NC(=O)[C@@H]1CCCN1)[C@@H](C)O)C(=O)NCC(=O)N[C@H]1C[C@H]2CCC[C@@H](C(=O)N[C@@H](C)C(=O)N[C@@H](Cc3ccccc3)C(N)=O)N2C1=O`, the outcome in assay [4] was inactive.
Take `CC(C)[C@H](NC(=O)[C@H](CC(=O)O)NC(=O)[C@@H](NC(=O)[C@@H]1CCCN1)[C@@H](C)O)C(=O)NCC(=O)N1CCCN1C(=O)N[C@@H](Cc1ccccc1)C(=O)N[C@@H](C)C(=O)N[C@@H](Cc1ccccc1)C(N)=O` (HELM PEPTIDE1{P.T.D.V.G.[O=C(N1CCCN1[*:1])[*:2]].F.A.F.[am]}$$$$V2.0): in assay [2], the inhibition was determined as 68%. Further, in assay [1], the 50% inhibitory concentration (IC50) was 4470 nM.
As for `C[C@H](NC(=O)[C@H](Cc1ccccc1)NC(=O)[C@@H]1CCCN1C(=O)CNC(=O)[C@@H]1CC[C@@H]2CC[C@H](NC(=O)[C@@H](NC(=O)[C@@H]3CCCN3)[C@H](C)O)C(=O)N21)C(=O)N[C@@H](Cc1ccccc1)C(N)=O`, the result in assay [4] was inactive.
The same measure, in the same setting: for `CC(C)[C@H](NC(=O)[C@H](CC(=O)O)NC(=O)[C@@H](NC(=O)[C@@H]1CCCN1)[C@@H](C)O)C(=O)NCC(=O)N1CCCC1C(=O)N[C@@H](Cc1ccccc1)C(=O)N[C@H]1C[C@H]2C[C@@H](c3ccccc3)C[C@@H](C(N)=O)N2C1=O` (stereo not given in full) (HELM PEPTIDE1{P.T.D.V.G.[O=C(C1CCCN1[*:1])[*:2]].F.[NC(=O)[C@@H]1C[C@H](c2ccccc2)C[C@@H]2C[C@H](N[*:1])C(=O)N21]}$$$$V2.0) the value was “inactive”; for `CC(C)[C@H](NC(=O)[C@H](CC(=O)O)NC(=O)[C@@H](NC(=O)[C@@H]1CCCN1)[C@@H](C)O)C(=O)NCC(=O)N1CCC[C@H]1C(=O)N[C@@H](Cc1ccccc1)C(=O)NN(C)C(=O)N[C@@H](Cc1ccccc1)C(N)=O` (HELM PEPTIDE1{P.T.D.V.G.P.F.[CN(N[*:1])C(=O)[*:2]].F.[am]}$$$$V2.0), “inactive”.
Consider `CC(C)[C@H](NC(=O)[C@H](CC(=O)O)NC(=O)[C@@H](NC(=O)[C@@H]1CCCN1C(=O)[C@@H](NC(=O)[C@@H](N)Cc1ccccc1)C(C)C)[C@@H](C)O)C(=O)NCC(=O)N1CCC[C@H]1C(=O)N[C@@H](Cc1ccccc1)C(=O)N[C@@H](C)C(=O)N[C@@H](Cc1ccccc1)C(N)=O`, for which, in assay [2], the inhibition was determined as 68%. For the same molecule, the outcome in assay [3] was inactive.
On to `CC(C)[C@H](NC(=O)[C@@H](N)Cc1ccccc1)C(=O)N1CCC[C@@H]1C(=O)N[C@H](C(=O)N[C@@H](CC(=O)O)C(=O)N[C@H]1C[C@H]2CCC[C@@H](C(=O)N3CCC[C@H]3C(=O)N[C@@H](Cc3ccccc3)C(=O)N[C@@H](C)C(=O)N[C@@H](Cc3ccccc3)C(N)=O)N2C1=O)[C@H](C)O`, for which the outcome in assay [4] and in assay [3] was inactive.
`CC(C)[C@H](NC(=O)[C@H](CC(=O)O)NC(=O)[C@@H](NC(=O)[C@@H]1CCCN1C(=O)[C@@H](NC(=O)[C@H](N)Cc1ccccc1)C(C)C)[C@@H](C)O)C(=O)NNC(=O)N1CCC[C@H]1C(=O)N[C@@H](Cc1ccccc1)C(=O)N[C@@H](C)C(=O)N[C@@H](Cc1ccccc1)C(N)=O`: the inhibition in assay [2] amounted to 70%. Further, the result in assay [3] was inactive.
Consider `CC(C)[C@H](NC(=O)[C@H](CC(=O)O)NC(=O)[C@@H](NC(=O)C1CCCN1)[C@@H](C)O)C(=O)NCC(=O)N[C@H]1C[C@H]2C[C@@H](c3ccccc3)C[C@@H](C(=O)N[C@@H](C)C(=O)N[C@@H](Cc3ccccc3)C(N)=O)N2C1=O` (stereo not given in full), for which the outcome in assay [4] was inactive.
For the molecule `CC(C)[C@H](NC(=O)[C@H](CC(=O)O)NC(=O)[C@@H](NC(=O)[C@@H]1CCCN1C(=O)[C@@H](NC(=O)[C@H](N)Cc1ccccc1)C(C)C)[C@@H](C)O)C(=O)NCC(=O)N1CCC[C@H]1C(=O)N[C@@H](Cc1ccccc1)C(=O)NN(C)C(=O)N[C@@H](Cc1ccccc1)C(N)=O`, the inhibition in assay [2] stood at 51%. In assay [3], the outcome was inactive.
Regarding `CC(C)[C@H](NC(=O)[C@H](CC(=O)O)NC(=O)[C@@H](NC(=O)[C@@H]1CCCN1C(=O)[C@@H](NC(=O)[C@@H](N)Cc1ccccc1)C(C)C)[C@@H](C)O)C(=O)NCC(=O)N1CCC[C@@H]1C(=O)N[C@@H](Cc1ccccc1)C(=O)N[C@H]1C[C@H]2C[C@@H](c3ccccc3)C[C@@H](C(N)=O)N2C1=O`, the outcome in assay [4] and in assay [3] was inactive.
On to `CC(C)[C@H](NC(=O)[C@H](CC(=O)O)NC(=O)[C@@H](NC(=O)[C@@H]1CCCN1C(=O)[C@@H](NC(=O)[C@@H](N)Cc1ccccc1)C(C)C)[C@@H](C)O)C(=O)NCC(=O)N[C@H]1CC[C@H]2CC[C@@H](C(=O)N[C@@H](C)C(=O)N[C@@H](Cc3ccccc3)C(N)=O)N2C1=O`, for which the outcome in assay [4] and in assay [3] was inactive.
Turning to `CC(C)[C@H](NC(=O)[C@H](CC(=O)O)NC(=O)[C@@H](NC(=O)C1CCCN1C(=O)[C@@H](NC(=O)[C@@H](N)Cc1ccccc1)C(C)C)[C@@H](C)O)C(=O)NCC(=O)N[C@H]1C[C@H]2C[C@@H](c3ccccc3)C[C@@H](C(=O)N[C@@H](C)C(=O)N[C@@H](Cc3ccccc3)C(N)=O)N2C1=O` (stereo not given in full), the outcome in assay [4] and in assay [3] was inactive.
With `CC(C)[C@H](NC(=O)[C@H](CC(=O)O)NC(=O)[C@@H](NC(=O)[C@@H]1CCCN1)[C@@H](C)O)C(=O)NCC(=O)N1CCC[C@H]1C(=O)NN(Cc1ccccc1)C(=O)N[C@@H](C)C(=O)N[C@@H](Cc1ccccc1)C(N)=O` (HELM PEPTIDE1{P.T.D.V.G.P.[O=C(N(Cc1ccccc1)N[*:1])[*:2]].A.F.[am]}$$$$V2.0), the outcome in assay [4] was inactive.
Take `CC(C)[C@H](NC(=O)[C@@H](N)Cc1ccccc1)C(=O)N1CCC[C@H]1C(=O)N[C@H](C(=O)N[C@H]1C[C@H]2CCC[C@@H](C(=O)NCC(=O)N3CCC[C@H]3C(=O)N[C@@H](Cc3ccccc3)C(=O)N[C@@H](C)C(=O)N[C@@H](Cc3ccccc3)C(N)=O)N2C1=O)[C@H](C)O`: the result in assay [4] and in assay [3] was inactive.
`CC(C)[C@H](NC(=O)[C@H](CC(=O)O)NC(=O)[C@@H](NC(=O)[C@@H]1CCCN1C(=O)[C@@H](NC(=O)[C@H](N)Cc1ccccc1)C(C)C)[C@@H](C)O)C(=O)NCC(=O)N1CCC[C@H]1C(=O)NN(Cc1ccccc1)C(=O)N[C@@H](C)C(=O)N[C@@H](Cc1ccccc1)C(N)=O`: the inhibition in assay [2] was 69%. Besides, the result in assay [3] was inactive.
Turning to `CC(C)[C@H](NC(=O)N(CC(=O)O)NC(=O)[C@@H](NC(=O)[C@@H]1CCCN1)[C@@H](C)O)C(=O)NCC(=O)N1CCC[C@H]1C(=O)N[C@@H](Cc1ccccc1)C(=O)N[C@@H](C)C(=O)N[C@@H](Cc1ccccc1)C(N)=O` (HELM PEPTIDE1{P.T.[O=C(O)CN(N[*:1])C(=O)[*:2]].V.G.P.F.A.F.[am]}$$$$V2.0), the outcome in assay [4] was inactive.
Still for that read-out and setting: for `CC(C)[C@H](NC(=O)[C@H](CC(=O)O)NC(=O)[C@@H](NC(=O)[C@@H]1CCCN1)[C@@H](C)O)C(=O)NNC(=O)N1CCC[C@H]1C(=O)N[C@@H](Cc1ccccc1)C(=O)N[C@@H](C)C(=O)N[C@@H](Cc1ccccc1)C(N)=O` (HELM PEPTIDE1{P.T.D.V.[O=C(NN[*:1])[*:2]].P.F.A.F.[am]}$$$$V2.0) the value was “inactive”.
With `CC(C)[C@H](NC(=O)[C@H](CC(=O)O)NC(=O)[C@@H](NC(=O)[C@@H]1CCCN1C(=O)[C@@H](NC(=O)[C@@H](N)Cc1ccccc1)C(C)C)[C@@H](C)O)C(=O)NCC(=O)N[C@H]1C[C@H]2CCC[C@@H](C(=O)N[C@@H](C)C(=O)N[C@@H](Cc3ccccc3)C(N)=O)N2C1=O`, the result in assay [4] and in assay [3] was inactive.
Regarding `CC(C)[C@H](NC(=O)[C@H](CC(=O)O)NC(=O)[C@@H](NC(=O)[C@@H]1CCCN1C(=O)[C@@H](NC(=O)[C@@H](N)Cc1ccccc1)C(C)C)[C@@H](C)O)C(=O)NCC(=O)N1CCC[C@H]1C(=O)N[C@@H](Cc1ccccc1)C(=O)NN(C)C(=O)N[C@@H](Cc1ccccc1)C(N)=O`, the 50% inhibitory concentration (IC50) in assay [1] is 3550 nM.
On to `CC(C)[C@H](NC(=O)[C@H](CC(=O)O)NC(=O)[C@@H](NC(=O)[C@@H]1CCCN1C(=O)[C@@H](NC(=O)[C@@H](N)Cc1ccccc1)C(C)C)[C@@H](C)O)C(=O)N[C@H]1C[C@H]2CCC[C@@H](C(=O)N[C@@H](Cc3ccccc3)C(=O)N[C@@H](C)C(=O)N[C@@H](Cc3ccccc3)C(N)=O)N2C1=O`, for which the outcome in assay [4] and in assay [3] was inactive.
Consider `CC(C)[C@H](NC(=O)[C@H](CC(=O)O)NC(=O)[C@@H](NC(=O)[C@@H]1CCCN1C(=O)[C@@H](NC(=O)[C@@H](N)Cc1ccccc1)C(C)C)[C@@H](C)O)C(=O)NNC(=O)N1CCC[C@H]1C(=O)N[C@@H](Cc1ccccc1)C(=O)N[C@@H](C)C(=O)N[C@@H](Cc1ccccc1)C(N)=O`, for which the IC50 in assay [1] was 67.6 nM.
